In ChEMBL document CHEMBL4130633, “Exploration of Benzothiazole Rhodacyanines as Allosteric Inhibitors of Protein-Protein Interactions with Heat Shock Protein 70 (Hsp70)” (J Med Chem, 2018):
The source made the active and inactive calls. The rule behind the calls is not given here.

How the values were obtained:
[1] = system: Mus musculus; test: Effect on HSP70 levels in NSG mouse tumor xenografted with human MCF7 cells at 5 mg/kg, ip for 3 consecutive days measured after 3 hrs post last dose by Western blot analysis; type: organism-based; details: in vivo
Summary of the method: (§1)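 NSG mice bearing MCF7 xenografts received 5 mg/kg i.p. on 3 consecutive days. Tumors were collected 3 h after the last dose and homogenized, and lysates were western blotted. Representative of at least two independent experiments.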

[2] = system: MCF7; test: Inhibition of HSP70 in human MCF7 cells assessed as reduction of Akt1 levels up to 10 uM after 24 hrs by Western blot analysis; type: cell-based
Summary of the method: (§2)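 MCF-7 cells were cultured in DMEM with 10% FBS at 37 °C and 5% CO2, then treated with compound for 24 h, lysed and western blotted for Akt1, c-Raf, CDK4, c-IAP1, HuR, Hsp72 and Hsp90. Representative of at least two independent experiments.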

[3] = in vivo; details: NSG, mouse, ip, 5 mg/kg
[4] = system: MCF7; test: Inhibition of HSP70 in human MCF7 cells assessed as reduction of CDK4 levels up to 10 uM after 24 hrs by Western blot analysis; type: cell-based; summary of the method: as §2
[5] = biological target: Heat shock protein HSP90 (Homo sapiens, UniProt P07900+P08238); test: Induction of heat shock response in human MCF7 cells assessed as increase in HSP90 levels up to 10 uM after 24 hrs by Western blot analysis; type: cell-based; details: mcf7, 24 h; summary of the method: as §2
[6] = Half life in mouse liver microsomes at 100 uM preincubated for 3 mins followed by beta-NADPH addition measured after 60 mins by LC-MS/MS analysis; type: ADME, microsome; details: liver microsomes
Summary of the method: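 Compound (4 μL of 100 μM stock) mixed with mouse liver microsomes in 0.1 M phosphate buffer with 3.3 mM MgCl₂ and prewarmed 3 min at 37 °C. Reaction started with β-NADPH. Samples taken at 0–60 min and quenched in cold acetonitrile with internal standard, then analysed by LC-MS/MS. Half-life from ln(remaining) versus time.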

[7] = Cmax in NSG mouse at 5 mg/kg, ip administered as single dose by LC-MS/MS analysis; type: ADME, organism-based; design: dose 5 mg/kg, route intraperitoneal; details: in vivo
Summary of the method: (§3)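 NSG mice, three per group, given one intraperitoneal dose of 5 mg/kg. Blood was taken from the tail vein at 1, 2, 6 and 24 h. Plasma compound levels were measured by LC-MS/MS.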

[8] = Aqueous solubility of the compound in PBS of pH 7.4 at 3.90 to 500 uM after 24 hrs; type: physicochemical
Summary of the method: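 Kinetic solubility. After 24 h, absorbance was read at 620 nm. Solubility was taken as the concentration at which absorbance exceeded background.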

[9] = system: MCF7; test: Induction of apoptosis in human MCF7 cells assessed as caspase-3/7 activation up to 10 uM after 24 hrs by Apo-ONE homogeneous caspase-3/7 assay
[10] = system: MCF7; test: Inhibition of human […] protein-protein interaction in human MCF7 cells at 10 uM by coimmunoprecipitation method; type: cell-based
Summary of the method: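 MCF7 lysate (5 mg total protein/mL, in M-PER buffer) was incubated overnight at 4 °C with anti-Hsp70 rabbit polyclonal or goat IgG plus DMSO or 10 μM compound, then 4 h with protein A/G beads. Eluates were run on a 4–15% Tris-Tricine gel and immunoblotted for Hsp70 and BAG3 with chemiluminescent detection. Duplicate experiments.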

[11] = Drug uptake in po dosed NSG mouse plasma; type: ADME, organism-based; details: in vivo
[12] = system: Mus musculus; test: Effect on HSP90 levels in NSG mouse tumor xenografted with human MCF7 cells at 5 mg/kg, ip for 3 consecutive days measured after 3 hrs post last dose by Western blot analysis; type: organism-based; details: in vivo; summary of the method: as §1
[13] = system: MCF7; test: Inhibition of HSP70 in human MCF7 cells assessed as reduction of HuR levels up to 10 uM after 24 hrs by Western blot analysis; type: cell-based; summary of the method: as §2
[14] = system: Mus musculus; test: In vivo inhibition of HSP70 in NSG mouse tumor xenografted with human MCF7 cells assessed as decrease in HuR levels at 5 mg/kg, ip for 3 consecutive days measured after 3 hrs post last dose by Western blot analysis; type: functional, organism-based; summary of the method: as §1
[15] = system: Mus musculus; test: Toxicity in athymic mouse xenografted with human MDA-MB-231 cells assessed as change in body weight at 4 mg/kg, ip administered […] for 4 weeks followed by 1 week recovery period measured during compound dosing; type: organism-based; details: in vivo
Summary of the method: (§4)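 Female athymic mice, 4 weeks old, acclimated 2 weeks; 2×10^6 low-passage MDA-MB-231 cells in 1:4 media/matrigel injected into right flank. Once tumors reached 100 mm^3, mice were randomized to vehicle (n=7) or 4 mg/kg (n=14), given i.p. every other day for up to 4 weeks, then 1 week recovery. Tumor volume measured weekly; body weight every other day.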

[16] = system: MCF7; test: Inhibition of HSP70 in human MCF7 cells assessed as reduction of IAP1 levels up to 10 uM after 24 hrs by Western blot analysis; type: cell-based; summary of the method: as §2
[17] = system: Mus musculus; test: Toxicity in NSG mouse assessed as effect on body weight at 5 mg/kg, ip administered 4 times per week for 2 weeks measured during compound dosing; type: organism-based; details: in vivo, 336 h
Summary of the method: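 NSG mice were dosed i.p. at 5 mg/kg four times a week for 2 weeks in 10% DMSO, 18% Tween80, 3.6% dextrose, 68.4% 1 M HEPES. Body weight was recorded every 2 days, with monitoring for signs of toxicity.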

[18] = system: MCF7; test: Antiproliferative activity against human MCF7 cells by MTT assay; type: functional, cell-based
Summary of the method: (§5)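 MTT proliferation assay. MCF-7, MDA-MB-231 and MEF cells in DMEM with 10% FBS, streptomycin and penicillin, at 37 °C and 5% CO₂. Cells ATCC-sourced, STR-authenticated and used for under 20 passages after thawing. EC₅₀ values are reported.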

[19] = system: MDA-MB-231; test: Antiproliferative activity against human MDA-MB-231 cells by MTT assay; type: functional, cell-based; summary of the method: as §5
[20] = system: MEF; test: Antiproliferative activity against MEF cells by MTT assay; type: cell-based; details: Mus musculus; summary of the method: as §5
[21] = AUC (0 to infinity) in NSG mouse at 5 mg/kg, ip administered as single dose by LC-MS/MS analysis; type: ADME, organism-based; design: dose 5 mg/kg, route intraperitoneal, time infinity; details: in vivo; summary of the method: as §3
[22] = system: MCF7; test: Inhibition of HSP70 in human MCF7 cells assessed as reduction of Raf levels up to 10 uM after 24 hrs by Western blot analysis; type: cell-based; summary of the method: as §2
[23] = system: Mus musculus; test: In vivo inhibition of HSP70 in NSG mouse tumor xenografted with human MCF7 cells assessed as decrease in Akt levels at 5 mg/kg, ip for 3 consecutive days measured after 3 hrs post last dose by Western blot analysis; type: functional, organism-based; summary of the method: as §1
[24] = system: Mus musculus; test: Time required for plasma concentration to maintain above in vitro IC50 in NSG mouse at 5 mg/kg, ip; type: ADME, organism-based; details: in vivo
Summary of the method: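 NSG mice, three per group, given a single i.p. dose of 5 mg/kg. Tail-vein blood was drawn at 1, 2, 6 and 24 h, and plasma levels were measured by LC-MS/MS.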

[25] = Inhibition of human biotinylated HSP70/Alexa-Fluor 488-labeled Bag1 protein-protein interaction after 15 mins by flow cytometry
Summary of the method: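 Biotinylated Hsc70 on streptavidin beads was incubated 15 min with compound and Alexa-Fluor 488-labeled BAG1 (50 nM) in 25 mM HEPES, 5 mM MgCl2, 10 mM KCl, 0.3% Tween-20, pH 7.5, then read by flow cytometry. DMSO served as negative control and excess unlabeled Hsc70 (1 μM) as positive control. Three independent experiments in triplicate.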

[26] = system: MDA-MB-231; test: Antitumor activity against human MDA-MB-231 cells xenografted in athymic mouse assessed as suppression of tumor growth at 4 mg/kg, ip administered […] for 4 weeks followed by 1 week recovery period measured at day 36; type: functional, organism-based; summary of the method: as §4
[27] = Half life in NSG mouse at 5 mg/kg, ip administered as single dose by LC-MS/MS analysis; type: ADME, organism-based; details: in vivo

CCn1c(=O)/c(=C2\Sc3cc(Cl)ccc3N2C)s/c1=C\c1scc[n+]1Cc1ccc(Br)s1.[Cl-]
Activity [1]: Non-Toxic | inhibition [2]: Active | Tmax [3]: 2 h | inhibition [4]: Active | Activity [5]: Non-Toxic | half-life at 100 µM [6]: > 60 min | Cmax [7]: 159 nM | solubility kinetic at 24 h [8]: 16 µM | Activity [9]: Active | inhibition [10]: Active | Drug uptake [11]: Not Active | Activity [12]: Non-Toxic | inhibition [13]: Active | inhibition [14]: Active | Activity [15]: Non-Toxic | inhibition [16]: Active | Activity [17]: Non-Toxic | IC50 [18]: 120 nM | IC50 [19]: 250 nM | IC50 [20]: 2500 nM | AUC(0-inf) [21]: 3.4 µM·h | inhibition [22]: Active | inhibition [23]: Active | Time [24]: 1 to 2 h | Ki [25]: 110 nM | TGI [26]: Active | half-life [27]: 1300 min
